Values joined by “and” are separate entries in the source; they are usually repeats but may differ in a detail not shown here. Equal entries are not always repeated.
System: U2OS
Assay: Multiplex assay against U2OS
Type: toxicity, cell-based
Settings: human
Outline: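 Tubulin, mitochondrial-mass and membrane-permeability phenotypes are per cents of healthy-nucleus cells. Cells were gated by CellPathfinder machine learning into Hoechst high-intensity objects or normal cells, normal cells into healthy, pyknosed or fragmented nuclei, and pyknosed cells into mitotic or apoptotic. Before that, live cells stained at seeding with Hoechst33342, BioTracker Green Microtubule Cytoskeleton Dye, MitoTracker Red and Annexin V Alexa Fluor 680 were imaged on a CQ1 microscope at 37°C and 5% CO2 after compound addition.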

[1] = 12 h, 1 µM, compound concentration 1 uM
[2] = 12 h, 10 µM, compound concentration 10 uM
[3] = 24 h, 1 µM, compound concentration 1 uM
[4] = 24 h, 10 µM, compound concentration 10 uM
[5] = 48 h, 1 µM, compound concentration 1 uM
[6] = 48 h, 10 µM, compound concentration 10 uM

## FC(F)(F)c1ccccc1-c1cc(C(F)(F)F)c2[nH]c(C3=NOC4(CCCCC4)C3)nc2c1
[1]
  Population Apoptotic (%): 48.57% and 27.27%
  Population Fragmented Nuclei (%): 2.24% and 1.95%
  Population Healthy Nuclei (%): 87.96% and 83.77%
  Population Hoechst High Intensity Objects (%): 0%
  Population Membrane Permeable-Phenotype (%): 1.91% and 5.43%
  Population Mitochondria Different-Phenotype (%): 0.32% and 6.98%
  Population Mitotic Cells (%): 51.43% and 72.73%
  Population Normal (%): 100%
  Population Pyknosed Nuclei (%): 9.8% and 14.29%
  Population Tubulin-Different-Phenotype (%): 0.96% and 0%
  Total Cell Count: 357 and 154
[2]
  Population Apoptotic (%): 51.92% and 25%
  Population Fragmented Nuclei (%): 1.81% and 6.56%
  Population Healthy Nuclei (%): 82.53% and 69.4%
  Population Hoechst High Intensity Objects (%): 0%
  Population Membrane Permeable-Phenotype (%): 18.61% and 23.62%
  Population Mitotic Cells (%): 48.08% and 75%
  Population Normal (%): 100%
  Population Pyknosed Nuclei (%): 15.66% and 24.04%
  Population Tubulin-Different-Phenotype (%): 21.17% and 11.81%
  Total Cell Count: 332 and 183
[3]
  Population Apoptotic (%): 53.33% and 54.17%
  Population Fragmented Nuclei (%): 0.65% and 0%
  Population Healthy Nuclei (%): 89.61% and 86.59%
  Population Hoechst High Intensity Objects (%): 0%
  Population Membrane Permeable-Phenotype (%): 1.69% and 5.16%
  Population Mitochondria Different-Phenotype (%): 0.24% and 8.39%
  Population Mitotic Cells (%): 46.67% and 45.83%
  Population Normal (%): 100%
  Population Pyknosed Nuclei (%): 9.74% and 13.41%
  Population Tubulin-Different-Phenotype (%): 1.93% and 0.65%
  Total Cell Count: 462 and 179
[4]
  Population Apoptotic (%): 41.86% and 43.75%
  Population Fragmented Nuclei (%): 2.02% and 5.56%
  Population Healthy Nuclei (%): 76.26% and 70.2%
  Population Hoechst High Intensity Objects (%): 0%
  Population Mitotic Cells (%): 58.14% and 56.25%
  Population Normal (%): 100%
  Population Pyknosed Nuclei (%): 21.72% and 24.24%
  Population Tubulin-Different-Phenotype (%): 24.17% and 12.95%
  Total Cell Count: 396 and 198
[5]
  Population Apoptotic (%): 45.78% and 50%
  Population Fragmented Nuclei (%): 2.67% and 2.11%
  Population Healthy Nuclei (%): 87.27% and 85.96%
  Population Hoechst High Intensity Objects (%): 0.12% and 0%
  Population Membrane Permeable-Phenotype (%): 0.69% and 1.63%
  Population Mitochondria Different-Phenotype (%): 0.28% and 8.16%
  Population Mitotic Cells (%): 54.22% and 50%
  Population Normal (%): 99.88% and 100%
  Population Pyknosed Nuclei (%): 10.06% and 11.93%
  Population Tubulin-Different-Phenotype (%): 1.53% and 0.82%
  Total Cell Count: 826 and 285
[6]
  Population Apoptotic (%): 40.68% and 58.46%
  Population Fragmented Nuclei (%): 3.58% and 4.76%
  Population Healthy Nuclei (%): 78.04% and 69.44%
  Population Hoechst High Intensity Objects (%): 0%
  Population Mitotic Cells (%): 59.32% and 41.54%
  Population Normal (%): 100%
  Population Pyknosed Nuclei (%): 18.38% and 25.79%
  Population Tubulin-Different-Phenotype (%): 19.56% and 20.57%
  Total Cell Count: 642 and 252

## COc1ccc(-n2c(C)c([N+](=O)[O-])c3ccc(O)cc32)cc1
[1]
  Population Apoptotic (%): 45.24% and 38.46%
  Population Fragmented Nuclei (%): 0.72% and 4.55%
  Population Healthy Nuclei (%): 89.23% and 88.07%
  Population Hoechst High Intensity Objects (%): 0%
  Population Membrane Permeable-Phenotype (%): 2.14% and 5.16%
  Population Mitochondria Different-Phenotype (%): 0.27% and 4.52%
  Population Mitotic Cells (%): 54.76% and 61.54%
  Population Normal (%): 100%
  Population Pyknosed Nuclei (%): 10.05% and 7.39%
  Population Tubulin-Different-Phenotype (%): 0.8% and 1.29%
  Total Cell Count: 418 and 176
[2]
  Population Apoptotic (%): 24.32% and 50%
  Population Fragmented Nuclei (%): 1.07% and 1.43%
  Population Healthy Nuclei (%): 90.99% and 84.29%
  Population Hoechst High Intensity Objects (%): 0%
  Population Membrane Permeable-Phenotype (%): 1.42% and 6.78%
  Population Mitochondria Different-Phenotype (%): 0.47% and 5.08%
  Population Mitotic Cells (%): 75.68% and 50%
  Population Normal (%): 100%
  Population Pyknosed Nuclei (%): 7.94% and 14.29%
  Population Tubulin-Different-Phenotype (%): 4.01% and 0%
[3]
  Population Apoptotic (%): 52.94% and 48%
  Population Fragmented Nuclei (%): 1.65% and 2.64%
  Population Healthy Nuclei (%): 89.03% and 86.34%
  Population Hoechst High Intensity Objects (%): 0%
  Population Membrane Permeable-Phenotype (%): 0.62% and 4.08%
  Population Mitochondria Different-Phenotype (%): 0.21% and 4.08%
  Population Mitotic Cells (%): 47.06% and 52%
  Population Normal (%): 100%
  Population Pyknosed Nuclei (%): 9.32% and 11.01%
  Population Tubulin-Different-Phenotype (%): 1.03% and 1.53%
  Total Cell Count: 547 and 227
[4]
  Population Apoptotic (%): 38.64% and 52.38%
  Population Fragmented Nuclei (%): 2.67% and 2.78%
  Population Healthy Nuclei (%): 90% and 85.56%
  Population Hoechst High Intensity Objects (%): 0%
  Population Membrane Permeable-Phenotype (%): 1.67% and 3.9%
  Population Mitochondria Different-Phenotype (%): 0.37% and 3.25%
  Population Mitotic Cells (%): 61.36% and 47.62%
  Population Normal (%): 100%
  Population Pyknosed Nuclei (%): 7.33% and 11.67%
  Population Tubulin-Different-Phenotype (%): 1.67% and 0%
[5]
  Population Apoptotic (%): 36.36% and 48.48%
  Population Fragmented Nuclei (%): 2.25% and 2.47%
  Population Healthy Nuclei (%): 88.75% and 88.46%
  Population Hoechst High Intensity Objects (%): 0%
  Population Membrane Permeable-Phenotype (%): 0.69% and 2.48%
  Population Mitochondria Different-Phenotype (%): 0% and 3.42%
  Population Mitotic Cells (%): 63.64% and 51.52%
  Population Normal (%): 100%
  Population Pyknosed Nuclei (%): 9% and 9.07%
  Population Tubulin-Different-Phenotype (%): 0.58% and 1.24%
  Total Cell Count: 978 and 364
[6]
  Population Apoptotic (%): 56.82% and 55.26%
  Population Fragmented Nuclei (%): 3.3% and 3.1%
  Population Healthy Nuclei (%): 87.91% and 83.79%
  Population Hoechst High Intensity Objects (%): 0%
  Population Membrane Permeable-Phenotype (%): 0.91% and 4.12%
  Population Mitochondria Different-Phenotype (%): 0.11% and 3.7%
  Population Mitotic Cells (%): 43.18% and 44.74%
  Population Normal (%): 100%
  Population Pyknosed Nuclei (%): 8.79% and 13.1%
  Population Tubulin-Different-Phenotype (%): 1.7% and 2.88%

## Clc1ccccc1C(c1ccccc1)(c1ccccc1)n1cccn1
[1]
  Population Apoptotic (%): 52.94% and 50%
  Population Fragmented Nuclei (%): 0.85% and 6.19%
  Population Healthy Nuclei (%): 94.3% and 76.11%
  Population Hoechst High Intensity Objects (%): 0%
  Population Membrane Permeable-Phenotype (%): 0.91% and 5.81%
  Population Mitochondria Different-Phenotype (%): 0.6% and 8.14%
  Population Mitotic Cells (%): 47.06% and 50%
  Population Normal (%): 100%
  Population Tubulin-Different-Phenotype (%): 1.51% and 2.33%
[2]
  Population Apoptotic (%): 36% and 44%
  Population Fragmented Nuclei (%): 1.64% and 4.81%
  Population Healthy Nuclei (%): 84.7% and 71.15%
  Population Hoechst High Intensity Objects (%): 0%
  Population Membrane Permeable-Phenotype (%): 2.58% and 8.11%
  Population Mitotic Cells (%): 64% and 56%
  Population Normal (%): 100%
  Population Pyknosed Nuclei (%): 13.66% and 24.04%
  Population Tubulin-Different-Phenotype (%): 4.19% and 5.41%
[3]
  Population Apoptotic (%): 37.5% and 52.38%
  Population Fragmented Nuclei (%): 0.42% and 4.86%
  Population Healthy Nuclei (%): 89.47% and 80.56%
  Population Hoechst High Intensity Objects (%): 0%
  Population Membrane Permeable-Phenotype (%): 0.71% and 2.59%
  Population Mitochondria Different-Phenotype (%): 0% and 6.9%
  Population Mitotic Cells (%): 62.5% and 47.62%
  Population Normal (%): 100%
  Population Pyknosed Nuclei (%): 10.11% and 14.58%
  Population Tubulin-Different-Phenotype (%): 0.71% and 0%
[4]
  Population Apoptotic (%): 45.33% and 34.38%
  Population Fragmented Nuclei (%): 1.25% and 0.79%
  Population Healthy Nuclei (%): 83.12% and 73.81%
  Population Hoechst High Intensity Objects (%): 0%
  Population Membrane Permeable-Phenotype (%): 0.75% and 4.3%
  Population Mitotic Cells (%): 54.67% and 65.62%
  Population Normal (%): 100%
  Population Pyknosed Nuclei (%): 15.62% and 25.4%
  Population Tubulin-Different-Phenotype (%): 2.51% and 2.15%
[5]
  Population Apoptotic (%): 43.33% and 70%
  Population Fragmented Nuclei (%): 3.58% and 1.82%
  Population Healthy Nuclei (%): 89.7% and 89.09%
  Population Hoechst High Intensity Objects (%): 0%
  Population Membrane Permeable-Phenotype (%): 0.75% and 3.57%
  Population Mitochondria Different-Phenotype (%): 0.12% and 4.08%
  Population Mitotic Cells (%): 56.67% and 30%
  Population Normal (%): 100%
  Population Pyknosed Nuclei (%): 6.72% and 9.09%
  Population Tubulin-Different-Phenotype (%): 1.25% and 2.04%
[6]
  Population Apoptotic (%): 51.65% and 41.67%
  Population Fragmented Nuclei (%): 2.12% and 0.6%
  Population Healthy Nuclei (%): 85.85% and 77.71%
  Population Hoechst High Intensity Objects (%): 0%
  Population Membrane Permeable-Phenotype (%): 1.54% and 5.43%
  Population Mitochondria Different-Phenotype (%): 1.08% and 10.08%
  Population Mitotic Cells (%): 48.35% and 58.33%
  Population Normal (%): 100%
  Population Pyknosed Nuclei (%): 12.04% and 21.69%
  Population Tubulin-Different-Phenotype (%): 3.08% and 5.43%
